Measured values reported in ChEMBL document CHEMBL1126270, “Synthesis of 3-[(2,3-dihydro-1,1,3-trioxo-1,2-benzisothiazol-2-yl)alkyl] 1,4-dihydropyridine-3,5-dicarboxylate derivatives as calcium channel modulators” (J Med Chem, 1992).

Experiments:
Oryctolagus cuniculus [1] = species on record: Oryctolagus cuniculus; test: Relative potency evaluated (relative potency = IC50 of compound / IC50 of nifedipine) in rabbit; format: functional
Oryctolagus cuniculus [2] = species on record: Oryctolagus cuniculus; test: Maximum contractile force in rabbit aorta strips; format: functional
In short: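 Rabbit aortic strips, after equilibration in Ca2+-free Krebs, switched to buffer with 10 mM K+. Repeated 1.5 mM Ca2+ pulses until reproducible. Increasing compound concentrations each given 10 min before a further 1.5 mM Ca2+ pulse. Maximum contractile force (mg) taken as vasoconstrictor effect; data as mean ± SEM at 10^-6 M.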

Oryctolagus cuniculus [3] = species on record: Oryctolagus cuniculus; test: Blockade of calcium-evoked contractions evaluated in depolarized rabbit aortic strips; format: functional; conditions: Aorta
In short: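 Male New Zealand rabbit thoracic aorta, helicoidal strips, 2.5 g preload, Krebs–bicarbonate, 37 °C, 95% O2/5% CO2, pH 7.4. After 1 h equilibration, depolarized with 35 mM K+; 1.5 mM Ca2+ added 10 min later, repeated until reproducible. Compound at increasing concentrations from 20 min before and during Ca2+ addition; responses normalized to initial tension; IC50 by Finney method.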

Rattus norvegicus [4] = test: Systolic blood pressure after administration of a single oral dose (20 mg/kg) in spontaneously hypertensive rats; format: functional
In short: (§1)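 Conscious SHR trained 2 weeks, warmed at 31 ± 1 °C for 2 h; tail plethysmography SBP, mean of five readings; only rats above 170 mmHg used. After 24 h fasting, 20 mg/kg by gavage in 20% PEG-400/0.5% methylcellulose (10 mL/kg); SBP change read 1 h post-dose, n = 12.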

Oryctolagus cuniculus [5] = species on record: Oryctolagus cuniculus; test: Inhibition of electrically stimulated rabbit left atria contraction.; format: functional
In short: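 Rabbit left atria electrically driven (1 Hz, 10 ms, twice threshold voltage), equilibrated 1–1.5 h. Compounds added cumulatively (10^-10–10^-6 M), diluted from DMSO stocks into Krebs–Henseleit, final DMSO <0.1%. Isometric force recorded; IC50 from contractile force relative to initial control values, with 95% confidence limits.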

[6] = molecular target: T1, Voltage-dependent L-type calcium channel subunit alpha-1C (Oryctolagus cuniculus, UniProt P15381); test: Selectivity index was measured as the IC50 needed to depress the heart beat divided by IC50 needed to block [Ca2+] contractions in rabbit aortic strips; format: functional, tissue-based, Aorta
T1 sequence (P15381 whole entry): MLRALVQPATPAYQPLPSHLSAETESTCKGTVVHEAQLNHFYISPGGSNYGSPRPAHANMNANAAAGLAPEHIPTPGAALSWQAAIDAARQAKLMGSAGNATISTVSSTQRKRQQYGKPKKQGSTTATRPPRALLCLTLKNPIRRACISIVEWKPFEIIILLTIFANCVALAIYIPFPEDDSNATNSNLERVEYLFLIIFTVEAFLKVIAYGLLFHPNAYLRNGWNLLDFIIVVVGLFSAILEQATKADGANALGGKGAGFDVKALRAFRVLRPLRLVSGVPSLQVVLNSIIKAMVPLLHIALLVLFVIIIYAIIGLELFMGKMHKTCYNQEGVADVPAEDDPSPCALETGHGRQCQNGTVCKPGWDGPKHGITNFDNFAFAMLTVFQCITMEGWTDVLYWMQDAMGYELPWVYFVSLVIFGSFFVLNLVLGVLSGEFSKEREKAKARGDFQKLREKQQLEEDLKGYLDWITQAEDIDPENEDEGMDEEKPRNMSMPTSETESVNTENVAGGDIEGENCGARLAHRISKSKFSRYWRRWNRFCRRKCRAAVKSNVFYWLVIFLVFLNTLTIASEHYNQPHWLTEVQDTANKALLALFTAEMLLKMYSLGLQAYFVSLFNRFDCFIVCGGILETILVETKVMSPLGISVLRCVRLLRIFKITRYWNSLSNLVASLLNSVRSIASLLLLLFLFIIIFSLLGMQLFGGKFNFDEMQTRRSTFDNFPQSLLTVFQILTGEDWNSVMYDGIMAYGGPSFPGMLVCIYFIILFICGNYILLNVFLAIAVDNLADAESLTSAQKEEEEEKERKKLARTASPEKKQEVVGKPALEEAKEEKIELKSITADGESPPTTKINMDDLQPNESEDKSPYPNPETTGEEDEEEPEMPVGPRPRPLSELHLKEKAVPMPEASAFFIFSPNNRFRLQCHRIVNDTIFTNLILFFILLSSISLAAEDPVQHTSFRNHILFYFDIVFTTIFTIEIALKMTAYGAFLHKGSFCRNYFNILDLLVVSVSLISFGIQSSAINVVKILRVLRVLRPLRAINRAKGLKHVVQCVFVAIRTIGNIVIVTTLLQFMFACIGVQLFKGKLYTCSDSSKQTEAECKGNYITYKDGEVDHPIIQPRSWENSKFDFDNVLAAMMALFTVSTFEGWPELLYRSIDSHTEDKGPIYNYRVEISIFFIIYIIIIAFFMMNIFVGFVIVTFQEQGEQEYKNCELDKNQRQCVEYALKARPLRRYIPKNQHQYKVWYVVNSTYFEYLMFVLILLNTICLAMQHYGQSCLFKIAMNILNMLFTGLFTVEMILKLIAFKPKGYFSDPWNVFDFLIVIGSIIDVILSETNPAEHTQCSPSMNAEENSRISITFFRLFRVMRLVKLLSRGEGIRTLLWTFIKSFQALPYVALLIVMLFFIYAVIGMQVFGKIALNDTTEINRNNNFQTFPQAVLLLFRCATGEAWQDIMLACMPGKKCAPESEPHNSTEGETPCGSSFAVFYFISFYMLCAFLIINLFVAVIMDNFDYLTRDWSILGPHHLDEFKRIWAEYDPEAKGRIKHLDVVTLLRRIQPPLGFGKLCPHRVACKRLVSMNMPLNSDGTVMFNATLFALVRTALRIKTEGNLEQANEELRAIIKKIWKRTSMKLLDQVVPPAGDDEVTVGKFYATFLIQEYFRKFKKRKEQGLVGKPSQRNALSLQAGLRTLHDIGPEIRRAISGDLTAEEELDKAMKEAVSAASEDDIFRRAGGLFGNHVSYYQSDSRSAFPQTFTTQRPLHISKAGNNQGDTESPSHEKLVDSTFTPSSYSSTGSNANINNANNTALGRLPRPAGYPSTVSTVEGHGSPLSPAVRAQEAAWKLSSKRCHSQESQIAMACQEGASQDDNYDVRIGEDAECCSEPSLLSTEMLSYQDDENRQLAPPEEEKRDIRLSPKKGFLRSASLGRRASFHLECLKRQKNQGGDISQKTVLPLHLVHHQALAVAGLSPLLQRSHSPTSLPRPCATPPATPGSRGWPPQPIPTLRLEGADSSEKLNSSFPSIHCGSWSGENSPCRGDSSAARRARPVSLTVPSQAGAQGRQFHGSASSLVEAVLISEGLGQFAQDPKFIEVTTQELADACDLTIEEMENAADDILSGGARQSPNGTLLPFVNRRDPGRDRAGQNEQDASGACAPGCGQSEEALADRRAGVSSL

Oryctolagus cuniculus [7] = species on record: Oryctolagus cuniculus; test: Recovery of the initial contraction of rabbit aortic strips, blocked at 10e-7 M concentration.; conditions: Aorta
Rattus norvegicus [8] = test: Effect (iv, 100 ug/kg) on diastolic blood pressure in anesthetized normotensive rat; format: functional, Artery
In short: (§2)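 Male Wistar rats, 290 ± 30 g, pentobarbitone anesthesia (70 mg/kg ip), tracheal cannulation. Carotid arterial pressure recorded, dosing via femoral vein. Bolus iv of 0.1 mg/kg in PEG-400 (0.1 mL/kg); effects recorded continuously for 15 min; peak rise in mmHg above basal.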

Rattus norvegicus [9] = species on record: Rattus norvegicus; test: Compound evaluated for reducing diastolic blood pressure normotensive rats.; format: functional, Artery
Oryctolagus cuniculus [10] = species on record: Oryctolagus cuniculus; test: Compound was evaluated for contraction on Electrically driven Rabbit left atria. at 10e-7 M; format: functional
Oryctolagus cuniculus [11] = species on record: Oryctolagus cuniculus; test: Compound was evaluated for contraction on Electrically driven Rabbit left atria. at 10e-8 M; format: functional
Rattus norvegicus [12] = test: Effect (iv, 100 ug/kg) on systolic blood pressure in anesthetized normotensive rat; format: functional, Artery; in short: as §2
Oryctolagus cuniculus [13] = species on record: Oryctolagus cuniculus; test: Compound was evaluated for contraction on Electrically driven Rabbit left atria. at 10e-6 M; format: functional
[14] = molecular target: T1, Voltage-dependent L-type calcium channel subunit alpha-1C; test: Blockade of calcium-evoked contractions in depolarized aortic strips; format: functional, tissue-based, Aorta
Oryctolagus cuniculus [15] = species on record: Oryctolagus cuniculus; test: Relative potency was evaluated. (relative potency = IC50 of compound / IC50 of nifedipine); format: functional
[16] = molecular target: T1, Voltage-dependent L-type calcium channel subunit alpha-1C; conditions: rabbit, Aorta
Rattus norvegicus [17] = test: Systolic blood pressure after administration of a single oral dose (20 mg/kg) in spontaneously hypertensive rats.; format: functional; in short: as §1
Rattus norvegicus [18] = species on record: Rattus norvegicus; test: Duration of action in spontaneously hypertensive rats.; format: functional
In short: (§3)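 Anesthetized (pentobarbitone 70 mg/kg ip) Okamoto SHR, 290 ± 30 g; carotid pressure, femoral vein dosing. Cumulative increasing iv bolus doses of 1, 3, 6, 10, 20, 30 µg/kg in PEG-400 (0.1 mL/kg), each recorded 15 min; ED25 for lowering SBP and DBP and duration of hypotensive action estimated.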

Rattus norvegicus [19] = species on record: Rattus norvegicus; test: Compound evaluated for reducing diastolic blood pressure in spontaneously hypertensive rats.; format: functional; conditions: Artery; in short: as §3
Rattus norvegicus [20] = species on record: Rattus norvegicus; test: Reducing systolic blood pressure in spontaneously hypertensive rats.; format: functional; conditions: Artery; in short: as §1

Structure (SMILES) | Relative potency (Oryctolagus cuniculus [1]) | Max contractile force (Oryctolagus cuniculus [2]) [mg] | IC50 (Oryctolagus cuniculus [3]) [nM] | IC50 (Oryctolagus cuniculus [5]) [nM] | Recovery (Oryctolagus cuniculus [7]) [%] | other results
CC1=NC(C)=C(C(=O)OCCN2C(=O)c3ccccc3S2(=O)=O)C(c2ccccc2Cl)/C1=C(\O)OCC1CCCCO1 (configuration not stated) | <0.1 | 510 | 348 |  |  | 
CO/C(O)=C1\C(C)=NC(C)=C(C(=O)OCCN2C(=O)c3ccccc3S2(=O)=O)C1c1ccccc1Cl (configuration not stated) |  | 610 | > 1000 |  |  | 
CC1=NC(C)=C(C(=O)OCCN2C(=O)c3ccccc3S2(=O)=O)C(c2cccc(Cl)c2Cl)/C1=C(\O)OC(C)C (configuration not stated) | 10 |  | 0.3 | 686 | 0 | SBP change (Rattus norvegicus [4]): 8%; Selectivity index [6]: 2744
CC1=NC(C)=C(C(=O)OCCN2C(=O)c3ccccc3S2(=O)=O)C(c2cccc([N+](=O)[O-])c2)/C1=C(\O)OCC1CCCO1 (configuration not stated) | <0.1 | 570 | 107 |  |  | 
CC1=NC(C)=C(C(=O)OCCN2C(=O)c3ccccc3S2(=O)=O)C(c2ccccc2[N+](=O)[O-])/C1=C(\O)OCC1CCCCO1 (configuration not stated) |  | 990 | > 1000 |  |  | 
COC(=O)C1=C(C)NC(C)=C([N+](=O)[O-])C1c1ccccc1C(F)(F)F (configuration not stated) |  | 2570 |  |  |  | DBP (Rattus norvegicus [8]): 53.3; DBP change (Rattus norvegicus [9]): 53.3%; Contraction (Oryctolagus cuniculus [10]): 232.2%; Contraction (Oryctolagus cuniculus [11]): 97.8%; SBP (Rattus norvegicus [12]): 100; Contraction (Oryctolagus cuniculus [13]): 471.4%
CC1=NC(C)=C(C(=O)OCN2C(=O)c3ccccc3S2(=O)=O)C(c2ccccc2[N+](=O)[O-])/C1=C(\O)OCC1CCCO1 (configuration not stated) |  |  |  | 286 | 44.5 | IC50 [14]: 38 nM; Relative potency (Oryctolagus cuniculus [15]): 0.1; T1/2 [16]: 8.7 min
CC1=NC(C)=C(C(=O)OCCN2C(=O)c3ccccc3S2(=O)=O)C(c2cccc([N+](=O)[O-])c2)/C1=C(\O)OC(C)C (configuration not stated) | 9.7 |  | 0.3 | 37 | 0 | Selectivity index [6]: 137; SBP change (Rattus norvegicus [17]): 20%
CC1=NC(C)=C(C(=O)OCCN2C(=O)c3ccccc3S2(=O)=O)C(c2cccc(Cl)c2Cl)/C1=C(\O)OC(C)(C)C (configuration not stated) | 1.3 |  | 2.3 | 281 | 0 | SBP change (Rattus norvegicus [4]): 36%; Duration (Rattus norvegicus [18]): >15 min; Selectivity index [6]: 122; ED25 (Rattus norvegicus [19]): 0.011 mg/kg; ED25 (Rattus norvegicus [20]): 0.014 mg/kg
CO/C(O)=C1\C(C)=NC(C)=C(C(=O)OCCN2C(=O)c3ccccc3S2(=O)=O)C1c1ccccc1C(F)(F)F (configuration not stated) |  | 420 | > 1000 |  |  | 
CC1=NC(C)=C(C(=O)OCN2C(=O)c3ccccc3S2(=O)=O)C(c2cccc([N+](=O)[O-])c2)/C1=C(\O)OC(C)(C)C (configuration not stated) |  |  |  |  |  | IC50 [14]: 7.8 nM; Relative potency (Oryctolagus cuniculus [15]): 0.4
